High-throughput results as filed in PubChem.
MC4R antag cAMP: blocks human MC4R cAMP signaling. P32245. 360,000 tested, 0.48% active. MC4R-expressing cells, MTII-stimulated cAMP, LANCE TR-FRET. inhibition, % at 6.5 µM;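 active means inhibition above its plate's cutoff, the mean of tested wells on that plate plus 3 SD, cut at about 29% in these data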;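 further: 0% = Melanotan II alone and 100% = Melanotan II plus saturating MCL0020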
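Assay system: U2OS-MC4R stable cell line; Also added: Melanotan II; Technique: Eu-cAMP/anti-cAMP TR-FRET, emission 671 nm; Times: 30-min compound, 1-h challenge, 1-h detection, room temperature.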
NTR1 ag: agonists of human neurotensin receptor NTR1; P30989; activation, % at 20 µM; 330,000 tested, 0.17% active; NTR1-U2OS beta-arrestin-GFP spot imaging, agonist mode;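 active means activation at or above 40% of the spot to cytoplasm intensity ratio, with at least 20 cells analyzed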;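 further: 0% = DMSO without peptide and 100% = 100 nM NTR1 peptide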
PG9 Ab binder: binds the HIV-1 gp120 antibody PG9 | TR-FRET gp120-PG9 antibody binding | inhibition, % at 6.7 µM | 360,000 tested, 0.43% active | AID 624416; in the data active means inhibition above about 8.5%
NR1D1 modulator: modulates human Rev-erb alpha binding to DNA; P20393; Rev-erbα–FITC-DNA binding, fluorescence polarization, 90 min; activity, % at 10 µM; 370,000 tested, 0.79% active;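 active means activity above about 14%, limit read from the data; passing the limit was not always enough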;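 further: 0% = DMSO wells with 35 nM protein and 100% = DMSO wells with 750 nM protein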
Target sequence (P20393 whole entry, looked up): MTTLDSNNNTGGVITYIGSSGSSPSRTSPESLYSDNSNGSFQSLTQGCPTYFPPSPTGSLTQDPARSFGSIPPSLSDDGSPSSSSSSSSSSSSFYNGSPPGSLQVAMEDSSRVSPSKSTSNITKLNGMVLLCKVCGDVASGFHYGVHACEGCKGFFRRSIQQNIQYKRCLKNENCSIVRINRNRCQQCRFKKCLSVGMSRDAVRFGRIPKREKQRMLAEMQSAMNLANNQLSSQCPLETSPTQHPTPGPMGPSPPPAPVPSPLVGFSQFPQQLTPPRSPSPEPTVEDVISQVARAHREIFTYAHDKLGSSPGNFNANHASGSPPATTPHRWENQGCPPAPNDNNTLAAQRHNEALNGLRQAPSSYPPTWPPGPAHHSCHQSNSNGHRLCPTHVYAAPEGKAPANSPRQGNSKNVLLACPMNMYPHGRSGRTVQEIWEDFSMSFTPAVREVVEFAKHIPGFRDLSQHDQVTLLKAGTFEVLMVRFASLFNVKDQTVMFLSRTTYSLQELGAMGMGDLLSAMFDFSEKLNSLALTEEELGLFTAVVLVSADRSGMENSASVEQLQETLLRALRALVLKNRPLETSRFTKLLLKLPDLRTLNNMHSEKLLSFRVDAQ
MC4R barr agon: human MC4R agonism via beta-arrestin; P32245; U2OS MC4R beta-arrestin complementation, luminescence; percent of melanotan II response, DMSO zero; activation, % at 8.9 µM; 360,000 tested, 0.98% active; AID 540308;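 active means activation above a per-plate cutoff, the mean activation of sample wells on that plate plus 3 SD, cut at about 8% in these data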
MC4R barr conf: human MC4R beta-arrestin agonism confirmation. shares compounds with MC4R barr agon. 2,400 tested, 31% active. U2OS MC4R beta-arrestin recruitment, luminescence; scaled DMSO 0%, Melanotan II 100%. activation, % at 8.9 µM. AID 602192;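 active means mean activation across replicates above the hit cutoff set in the earlier primary screen, cut at about 8% in these data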
MOR-DOR barr ag: counter-screen for MC4R agonists: agonists of mu-delta opioid heterodimer; 2,400 tested, 5.8% active; activation, % at 9.2 µM; U2OS PathHunter beta-arrestin, beta-gal luminescence; percent of deltorphin B response, DMSO zero; shares compounds with MC4R barr agon;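 active means mean activation across replicates exceeds the hit threshold derived in the earlier primary screen, cut at about 18% in these data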;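 further: 100% = deltorphin B at 0.9 µM final and 0% = DMSO alone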
An asterisk follows results filed as active; nt = no result shown. Most compounds without a hit are left out; they make up all but 2.5% or so of the library.

SMILES | MC4R antag cAMP | NTR1 ag | PG9 Ab binder | NR1D1 modulator | MC4R barr agon | MC4R barr conf | MOR-DOR barr ag
CC[C@@H](C)[C@H](CN[C@H](CNC)C(C)C)NC[C@@H](C)c1ccc(CC(C)C)cc1 | -1 | 16 | -1 | 2 | 45* | 16* | 8
CCOC(=O)N/N=C\c1ccc(OC/C=C/c2ccccc2)cc1 | 2 | 0 | 1 | -2 | 11* | 0 | 5
O=C(Cc1c[nH]c2ccccc12)Nc1ccc(Nc2cccnc2)c(Br)c1 | nt | nt | 2 | 4 | nt | nt | nt
O=C(/C=C(\Nc1ccc(Br)c(F)c1)c1ccccc1)c1ccccc1 | nt | nt | 0 | 5 | nt | nt | nt
Nn1c(SCC(=O)NC2CCCCC2)nnc1-c1n[nH]c2c1CCC2 | nt | nt | nt | -3 | nt | nt | nt
Cc1ccc(C(=O)Nc2c(C)cc(-c3ccc(Cl)cc3)oc2=O)cc1 | -6 | 0 | 1 | -1 | 19* | 0 | 8
Cc1ccc(C)c(OCc2ccc(C(=O)NN)o2)c1 | 5 | 0 | 0 | 1 | 15* | -3 | 2
O=C(NNc1nc2ccccc2s1)Nc1ccc(Cl)c(Cl)c1 | 20 | 7 | 0 | -2 | 16* | 9.2* | 10
O=C1/C(=C/c2cccc([N+](=O)[O-])c2)CSc2ccc(Cl)cc21 | 5 | 4 | 1 | 0 | 11* | -1 | 2
O=C(CSc1nc2ccccc2s1)CSc1nc2ccccc2s1 | 0 | 1 | -2 | -2 | 15* | 8 | 2
Cc1ccc(C(=O)NCC(=O)Nc2cccc(C(F)(F)F)c2)cc1 | 10 | 2 | 0 | -2 | 15* | -1 | 3
C=C(C)c1ccc(C(C)(C)NC(=O)N(Cc2ccccc2)Cc2ccco2)cc1 | -1 | 1 | -3 | 2 | 17* | -3 | 4
CC(C)(C)N(Cc1cn(Cc2ccccc2)nn1)S(=O)(=O)c1ccc(F)cc1Br | nt | nt | nt | 3 | nt | nt | nt
CCNc1nc(C)cc(COC)c1C#N | -2 | -1 | 1 | -3 | -1 | nt | nt
CC(=O)NCCNC(=O)c1ccc(Cn2c(=O)[nH]c3ccsc3c2=O)cc1 | 21 | 2 | -4 | -1 | 1 | nt | nt
COC1=C/C(=C/c2c(N)n3cc(C)sc3nc2=O)C=CC1=O | 10 | 0 | -8 | 17 | -1 | nt | nt
COC(=O)[C@]12C[C@H](CC(=O)NCCCN3CCCC3=O)C(=O)N(CCc3ccc(OC)c(OC)c3)C1=C[C@H](C(C)(C)C)O[C@@H]2C | nt | nt | nt | 1 | nt | nt | nt
CCc1ccc(N=C2NC(=O)/C(=C/c3cc(OC)c(O)c(OC)c3)S2)cc1 | 2 | 24 | -1 | 1 | 14* | 13* | 7
COc1ccc(C2=NN(C(=O)CSc3ncccn3)C(c3ccc(OC)cc3)C2)cc1 (stereo unspecified) | 12 | 0 | -2 | -3 | -1 | nt | nt
N#Cc1ccc(NC(=O)OC2CC3CC2[C@H]2CCCCN2C3)cc1 (stereo partly specified) | nt | nt | nt | 1 | nt | nt | nt
COc1ccc(C2=NN(C(=O)c3cccs3)C(c3ccccc3O)C2)cc1 (stereo unspecified) | -6 | 16 | -1 | 4 | 13* | 16* | 5
CCOC(=O)CC[C@H]1CC[C@]2(CCCN(C(=O)c3ccco3)C2)O1 | nt | nt | nt | -2 | nt | nt | nt
O=C(COC(=O)c1cc2ccccc2cc1O)Nc1ccccc1F | 1 | 2 | 0 | -3 | 13* | 2 | 3
COc1cc(OC)cc(C(=O)OCC(=O)Nc2ccc(N3CCCCC3)cc2)c1 | -2 | -2 | -1 | 1 | 13* | 2 | 10
COC(=O)[C@@]12CCCCC=C1N(CCc1ccc(Cl)cc1)C(=O)[C@H]2CC(=O)NCCCCc1ccccc1 | nt | nt | nt | 8 | nt | nt | nt
CCN(CC)c1ccc(-c2sc(Nc3ccccc3)n[n+]2-c2ccc(F)cc2)cc1 | -1 | -5 | 6 | 6 | 4 | nt | nt
O=C(OC12CCCN(C1)/C(=C/c1cccc(Cl)c1)C2)c1ccco1 (stereo unspecified) | nt | nt | nt | 18 | nt | nt | nt
Cc1cc(CSc2ccccc2)ccc1NC(=O)c1ccc(Br)cc1 | -4 | 1 | -1 | 3 | 9.9* | 12* | 7
